# Data published in ChEMBL document CHEMBL5058577, “EUbOPEN Chemogenomics Library 2 (Multiplex)” (2022).
# Tested on: Fibroblast
# Assay: Multiplex assay against human fibroblast
# Assay type: toxicity, cell-based
# How it was run: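 With compound added, live cells were imaged on a CQ1 microscope at 37°C and 5% CO2; staining with Hoechst33342, BioTracker Green Microtubule Cytoskeleton Dye, MitoTracker Red and Annexin V Alexa Fluor 680 had been done at seeding. The CellPathfinder machine-learning gating scheme split cells into Hoechst high-intensity objects or normal cells, normal cells into healthy, pyknosed or fragmented nuclei, and pyknosed cells into mitotic or apoptotic. The tubulin, mitochondrial-mass and membrane-permeability phenotypes are per cents of healthy-nucleus cells.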
# [1] = 12 h, 1 µM, compound concentration 1 uM, replicate 1
# [2] = 12 h, 1 µM, compound concentration 1 uM, replicate 2
# [3] = 12 h, 10 µM, compound concentration 10 uM, replicate 1
# [4] = 12 h, 10 µM, compound concentration 10 uM, replicate 2
# [5] = 24 h, 1 µM, compound concentration 1 uM, replicate 1
# [6] = 24 h, 1 µM, compound concentration 1 uM, replicate 2
# [7] = 24 h, 10 µM, compound concentration 10 uM, replicate 1
# [8] = 24 h, 10 µM, compound concentration 10 uM, replicate 2
# [9] = 48 h, 1 µM, compound concentration 1 uM, replicate 1
# [10] = 48 h, 1 µM, compound concentration 1 uM, replicate 2
# [11] = 48 h, 10 µM, compound concentration 10 uM, replicate 1
# [12] = 48 h, 10 µM, compound concentration 10 uM, replicate 2
smiles,measurement,setting,value
N#Cc1cc(F)cc(-c2nc(-c3ccc(F)cn3)no2)c1,Population Apoptotic (%),[1],28%
same,Population Fragmented Nuclei (%),[1],21%
same,Population Healthy Nuclei (%),[1],63%
same,Population Hoechst High Intensity Objects (%),[1],0%
same,Population Membrane Permeable-Phenotype (%),[1],2%
same,Population Mitochondria Different-Phenotype (%),[1],5%
same,Population Mitotic Cells (%),[1],71%
same,Population Normal (%),[1],100%
same,Population Pyknosed Nuclei (%),[1],15%
same,Population Tubulin-Different-Phenotype (%),[1],22%
same,Total Cell Count,[1],136
same,Population Apoptotic (%),[2],38%
same,Population Fragmented Nuclei (%),[2],32%
same,Population Healthy Nuclei (%),[2],37%
same,Population Hoechst High Intensity Objects (%),[2],6%
same,Population Membrane Permeable-Phenotype (%),[2],15%
same,Population Mitochondria Different-Phenotype (%),[2],6%
same,Population Mitotic Cells (%),[2],61%
same,Population Normal (%),[2],93%
same,Population Pyknosed Nuclei (%),[2],29%
same,Population Tubulin-Different-Phenotype (%),[2],48%
same,Total Cell Count,[2],93
same,Population Apoptotic (%),[3],48%
same,Population Fragmented Nuclei (%),[3],15%
same,Population Healthy Nuclei (%),[3],67%
same,Population Hoechst High Intensity Objects (%),[3],1%
same,Population Membrane Permeable-Phenotype (%),[3],2%
same,Population Mitochondria Different-Phenotype (%),[3],5%
same,Population Mitotic Cells (%),[3],51%
same,Population Normal (%),[3],98%
same,Population Pyknosed Nuclei (%),[3],17%
same,Population Tubulin-Different-Phenotype (%),[3],23%
same,Total Cell Count,[3],179
same,Population Apoptotic (%),[4],28%
same,Population Fragmented Nuclei (%),[4],42%
same,Population Healthy Nuclei (%),[4],32%
same,Population Hoechst High Intensity Objects (%),[4],8%
same,Population Membrane Permeable-Phenotype (%),[4],9%
same,Population Mitochondria Different-Phenotype (%),[4],12%
same,Population Mitotic Cells (%),[4],72%
same,Population Normal (%),[4],91%
same,Population Pyknosed Nuclei (%),[4],24%
same,Population Tubulin-Different-Phenotype (%),[4],36%
same,Total Cell Count,[4],110
same,Population Apoptotic (%),[5],40%
same,Population Fragmented Nuclei (%),[5],19%
same,Population Healthy Nuclei (%),[5],68%
same,Population Hoechst High Intensity Objects (%),[5],2%
same,Population Membrane Permeable-Phenotype (%),[5],1%
same,Population Mitochondria Different-Phenotype (%),[5],3%
same,Population Mitotic Cells (%),[5],60%
same,Population Normal (%),[5],97%
same,Population Pyknosed Nuclei (%),[5],11%
same,Population Tubulin-Different-Phenotype (%),[5],18%
same,Total Cell Count,[5],131
same,Population Apoptotic (%),[6],27%
same,Population Fragmented Nuclei (%),[6],39%
same,Population Healthy Nuclei (%),[6],38%
same,Population Hoechst High Intensity Objects (%),[6],7%
same,Population Membrane Permeable-Phenotype (%),[6],12%
same,Population Mitotic Cells (%),[6],72%
same,Population Normal (%),[6],92%
same,Population Pyknosed Nuclei (%),[6],22%
same,Population Tubulin-Different-Phenotype (%),[6],58%
same,Total Cell Count,[6],88
same,Population Apoptotic (%),[7],70%
same,Population Fragmented Nuclei (%),[7],12%
same,Population Healthy Nuclei (%),[7],70%
same,Population Hoechst High Intensity Objects (%),[7],4%
same,Population Membrane Permeable-Phenotype (%),[7],0%
same,Population Mitochondria Different-Phenotype (%),[7],6%
same,Population Mitotic Cells (%),[7],29%
same,Population Normal (%),[7],95%
same,Population Pyknosed Nuclei (%),[7],16%
same,Population Tubulin-Different-Phenotype (%),[7],22%
same,Total Cell Count,[7],170
same,Population Apoptotic (%),[8],35%
same,Population Fragmented Nuclei (%),[8],47%
same,Population Healthy Nuclei (%),[8],33%
same,Population Hoechst High Intensity Objects (%),[8],11%
same,Population Membrane Permeable-Phenotype (%),[8],5%
same,Population Mitochondria Different-Phenotype (%),[8],11%
same,Population Mitotic Cells (%),[8],65%
same,Population Normal (%),[8],88%
same,Population Pyknosed Nuclei (%),[8],18%
same,Population Tubulin-Different-Phenotype (%),[8],41%
same,Total Cell Count,[8],120
same,Population Apoptotic (%),[9],61%
same,Population Fragmented Nuclei (%),[9],21%
same,Population Healthy Nuclei (%),[9],68%
same,Population Hoechst High Intensity Objects (%),[9],1%
same,Population Membrane Permeable-Phenotype (%),[9],0%
same,Population Mitochondria Different-Phenotype (%),[9],3%
same,Population Mitotic Cells (%),[9],38%
same,Population Normal (%),[9],98%
same,Population Pyknosed Nuclei (%),[9],9%
same,Population Tubulin-Different-Phenotype (%),[9],23%
same,Total Cell Count,[9],137
same,Population Apoptotic (%),[10],50%
same,Population Fragmented Nuclei (%),[10],45%
same,Population Healthy Nuclei (%),[10],32%
same,Population Hoechst High Intensity Objects (%),[10],5%
same,Population Membrane Permeable-Phenotype (%),[10],3%
same,Population Mitochondria Different-Phenotype (%),[10],7%
same,Population Mitotic Cells (%),[10],50%
same,Population Normal (%),[10],94%
same,Population Pyknosed Nuclei (%),[10],22%
same,Population Tubulin-Different-Phenotype (%),[10],57%
same,Total Cell Count,[10],85
same,Population Apoptotic (%),[11],84%
same,Population Fragmented Nuclei (%),[11],20%
same,Population Healthy Nuclei (%),[11],63%
same,Population Hoechst High Intensity Objects (%),[11],7%
same,Population Membrane Permeable-Phenotype (%),[11],0%
same,Population Mitochondria Different-Phenotype (%),[11],11%
same,Population Mitotic Cells (%),[11],16%
same,Population Normal (%),[11],92%
same,Population Pyknosed Nuclei (%),[11],16%
same,Population Tubulin-Different-Phenotype (%),[11],28%
same,Total Cell Count,[11],162
same,Population Apoptotic (%),[12],50%
same,Population Fragmented Nuclei (%),[12],44%
same,Population Healthy Nuclei (%),[12],38%
same,Population Hoechst High Intensity Objects (%),[12],5%
same,Population Membrane Permeable-Phenotype (%),[12],15%
same,Population Mitochondria Different-Phenotype (%),[12],5%
same,Population Mitotic Cells (%),[12],50%
same,Population Normal (%),[12],94%
same,Population Pyknosed Nuclei (%),[12],17%
same,Population Tubulin-Different-Phenotype (%),[12],50%
same,Total Cell Count,[12],110
